Screening results (PubChem)
NALP3 yeast inh: inhibitors of NALP3 inflammasome in yeast; Yeast reconstituted NLRP3/ASC/caspase-1, beta-gal luminescence, 24 h; inhibition, % at 10 µM; actives 0.39% (n = 330,000); AID 2825;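 active means inhibition of 50% or more; inactive means inhibition below 50%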;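 further: plate controls were induced DMSO wells for no effect and uninduced yeast grown without galactose for full effect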
T cell HTS: T cell immune modulators affecting CD8 T cell-vesicle binding | 2C CD8+ T cell-vesicle binding, flow cytometry; stronger effect = lower value | response (vesicle binding), % at 7 µM | actives 0.068% (n = 330,000);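 active means response, share of CD8 T cells binding vesicles, and their 90th percentile fluorescence all below set limits, cut at about 80% in these data, passing the limit was not always enough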;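 further: values below 100% mean blocked vesicle binding to the CD8+ T cells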
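System: murine 2C transgenic CD8+ T lymphocytes; also added: QL9-loaded Drosophila micro-vesicles; times: binding 1.5 h at 37 °C; measured by: flow cytometry, PE anti-B7-1 (FL2) versus Alexa647 anti-CD8 (FL8), PFA-fixed; control set: Peptide-free naked vesicles (low) and QL9 vesicles with 0.7% DMSO vehicle (high)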
NALP1 yeast inh: inhibitors of NALP1 inflammasome in yeast; inhibition, % at 10 µM; S. cerevisiae NALP1/ASC/caspase-1 growth, X-gal OD620, 72 h; actives 0.61% (n = 280,000); in the data active means inhibition mostly above about 24%, no sharp cut-off; inactive means mostly below about 32%
Bfl-1 A1 inh: inhibitors of the anti-apoptotic protein A1, read as caspase activation; MEF A1-2A-BIM cells, Caspase-Glo 3/7 luminescence, 3 h; percent of clofoctol response, vehicle zero; caspase activation, % (test concentration not listed); actives 0.066% (n = 330,000); AID 2462;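 active means over half of replicate activation scores above 10%, or exactly half above 10 with the replicate mean above 10; inconclusive means replicate mean below 10 yet half the replicates above 10; inactive means over half of replicates below 10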
NALP3 yeast conf: NALP3 inhibition confirmation in yeast; shares compounds with NALP3 yeast inh; yeast expressing human NALP3, luminescence; inhibition, % at 10 µM; actives 81% (n = 1,300); in the data active means inhibition above about 48%
Casp1 ASC ctr: active in yeast caspase-1-ASC counter-screen for NALP3 inhibitors; inhibition, % at 10 µM; shares compounds with NALP3 yeast inh; actives 66% (n = 1,000); yeast expressing Caspase-1-ASC, luminescence counter screen; AID 488784
NALP3 retest: confirmation retest of NALP3 inhibitors in yeast | AID 488794 | actives 53% (n = 1,000) | shares compounds with NALP3 yeast inh | yeast expressing human NALP3, luminescence read-out | inhibition, % at 10 µM
* marks the source's active call; other numbers are inactive results; i = inactive; ? = inconclusive; . = no result given. Most compounds without a hit are left out; they make up all but 1% or so of the library. Unless noted, no stated cut-off is given here; in the data, active means inhibition above about 50%; inactive means the rest.

SMILES | NALP3 yeast inh | T cell HTS | NALP1 yeast inh | Bfl-1 A1 inh | NALP3 yeast conf | others
CC1(C)C[C@H]2C=C(C=O)[C@]3(C=O)C[C@]3(C)[C@H]2C1 | 84* | 375 | 108* | -1 | 63*
C[C@]12CC[C@H](O)C[C@H]1CC[C@@H]1[C@@H]2CC[C@]2(C)[C@@H](C3=CC(=O)OC3)CC[C@]12O | 28 | 776 | . | ? | .
C[C@]12CC[C@H](O)C[C@@H]1CC[C@@H]1[C@@H]2CC[C@]2(C)C(=O)CC[C@@H]12 | 67* | 116 | 27 | 0 | 62* | Casp1 ASC ctr=62*;NALP3 retest=42
O=C(O)C(Br)CBr (stereo not drawn) | 11 | 440 | . | 0 | .
COC(=O)C1=C(c2cccc(C#N)c2)C[C@@H]2CC[C@H]1N2C(=O)NCCOc1ccc(OC)cc1 | 2 | 189 | . | -1 | .
CC(=O)[C@H]1CC[C@H]2[C@@H]3CC[C@H]4C[C@H](O)CC[C@]4(C)[C@H]3C(=O)C[C@]12C | 23 | 454 | 29 | 2 | .
C[C@]12CCC3C(CC[C@H]4C[C@@H](O)CC[C@]34C)C1CCC2=O (stereo partly drawn) | 64* | 234 | . | 0 | 66* | Casp1 ASC ctr=63*;NALP3 retest=44
COc1ccc2nc(NC3=NCCN3)sc2c1 | 95* | 331 | 93* | 0 | -25
CCOC(=O)C1=Nc2ccccc2/C1=C\c1c(O)n(C)c(=O)n(C)c1=O | 53* | 276 | -4 | 0 | 45
CC12CCC3C(CC=C4CC(O)CCC43C)C1C/C(=C\N1CCCC1)C2=O (stereo not drawn) | 59* | . | 27 | . | 43
C[C@]12CCC(=O)C=C1C=CC1C2CC[C@]2(C)C(=O)CCC12 (stereo partly drawn) | 50* | 361 | . | 0 | 57*
c1ccc2sc(NC3=NCCN3)nc2c1 | 97* | 171 | 104* | -1 | 95* | Casp1 ASC ctr=99*;NALP3 retest=98*
CCN(CCO)c1ccc(N=Cc2c(O)n(C)c(=S)[nH]c2=O)cc1 | 18 | 161 | . | 1 | .
CNC(C)(C)Cc1ccccc1 | 15 | 119 | . | 0 | .
COc1cc2c(cc1OC)CN(c1ccc([N+](=O)[O-])c(C(F)(F)F)c1)CC2 | 50* | 547 | 49 | 0 | 23
Oc1c(Br)cc(Br)cc1Br | 13 | 727 | . | 0 | .
C[C@]12CCC3C(CC[C@H]4C[C@@H](O)CC[C@]34C)[C@H]1C=CC2=O (stereo partly drawn) | 55* | 308 | . | 0 | 60*
Nc1c2c(nc3sc4c(c13)CCCC4)CCCC2 | 71* | 508 | 17 | -4 | 82* | Casp1 ASC ctr=54*;NALP3 retest=57*
C[C@]12CCC3C(CC[C@H]4C[C@@H](O)CC[C@]34C)C1C[C@@H](Br)[C@H]2O (stereo partly drawn) | 58* | 600 | . | 1 | 50*
C=C1C(=O)O[C@@H]2C[C@@H](C)[C@@H]3C4OC4C(=O)[C@@]3(C)[C@@H](O)[C@H]12 (stereo partly drawn) | 17 | 351 | -13 | 0 | .
CSCCC(NC(=O)CCC(=O)OC1CC[C@H]2[C@@H]3CC[C@H]4CC(=O)CC[C@]4(C)[C@H]3CC[C@]12C)C(=O)O (stereo partly drawn) | 45 | 237 | -14 | 1 | .
C[C@]12CCC3[C@@H](CC[C@@H]4C[C@H](O)CC[C@]34C)[C@@H]1CCC2=O (stereo partly drawn) | 67* | 95 | . | 1 | 61* | Casp1 ASC ctr=71*;NALP3 retest=61*
COc1ccc(-n2c(-c3ccccc3Br)nc3ccccc3c2=O)cc1 | -3 | 182 | 17 | 0 | .
c1ccc(CCNCc2cccs2)cc1 | 0 | 708 | 6 | 0 | .
C[C@]12CC[C@H](OS(=O)(=O)O)CC1=CC[C@@H]1[C@@H]2CC[C@]2(C)C(=O)CC[C@@H]12 | 9 | 662 | . | 0 | .
SMILES | NALP3 yeast inh | T cell HTS | NALP1 yeast inh | Bfl-1 A1 inh | NALP3 yeast conf | others
O=C1c2ccccc2C(=O)N1Cc1nc2ccccc2c(=O)n1-c1ccc(Br)cn1 | 61* | 473 | 38 | 0 | 74* | Casp1 ASC ctr=35;NALP3 retest=34
Cc1nn(C)c(C)c1/C=C1/CC2C3CC=C4CC(O)CCC4(C)C3CCC2(C)C1=O (stereo not drawn) | 34 | 441 | 1 | -2 | .
Oc1c(Br)c(Br)c(Br)c(Br)c1Br | 66* | 500 | . | 0 | 71* | Casp1 ASC ctr=74*;NALP3 retest=91*
C[C@]12CCC(OC(=O)CCC(=O)O)CC1=CCC1C2CC[C@]2(C)C(=O)CCC12 (stereo partly drawn) | 59* | 208 | 19 | ? | 66* | Casp1 ASC ctr=57*;NALP3 retest=48
O=C(COc1ccc(Cl)cc1)N(c1ccc(Cl)cc1)C1CN2CCC1CC2 (stereo not drawn) | 14 | 221 | . | 1 | .
O=C1c2ccccc2C(=O)N1Cc1nc2ccccc2c(=O)n1-c1cccnc1 | 12 | 137 | -10 | 0 | .
C[C@@H]1CC2C3CC=C4C[C@@H](O)CC[C@]4(C)C3CC[C@]2(C)[C@H]1O (stereo partly drawn) | 57* | 330 | . | 1 | 40
COc1cc(OC)c(OC)cc1CN1CCN(C(=O)Cc2ccccc2)CC1 | 6 | i | 11 | 0 | .
CN1/C(=C\C=C\C2=[N+](C)c3ccc4ccccc4c3C2(C)C)C(C)(C)c2ccccc21 | 53* | i | 57* | -1 | 53*
CC(=O)C1CCC2C3CCC4CC(O)CCC4(C)C3CCC12C (stereo not drawn) | 59* | 198 | . | 0 | 69* | Casp1 ASC ctr=60*;NALP3 retest=58*
CC12CCC3C(CC=C4CC5(CCC43C)OCCO5)C1CCC2=O (stereo not drawn) | 62* | i | 15 | 1 | 75*
BrCC(Br)C1CCC(Br)C(Br)C1 (stereo not drawn) | -14 | 217 | . | 0 | .
C[C@]12CCC3C(CC[C@H]4C[C@@H](O)CC[C@]34C)C1CC[C@@H]2OC(=O)[C@H](N)CCCCN (stereo partly drawn) | 66* | 200 | . | 0 | 57*
CC(=O)OCC(=O)[C@H]1CC[C@H]2[C@@H]3CC[C@H]4C[C@H](O)CC[C@]4(C)[C@H]3C(=O)C[C@]12C | 56* | 416 | . | -1 | 71* | Casp1 ASC ctr=53*;NALP3 retest=53*
C[C@]12CC[C@H](N)CC1=CCC1C2CC[C@@]2(C)C1CC[C@@H]2O (stereo partly drawn) | 56* | 449 | . | 1 | 56*
C[C@H]1CC2C3CC=C4C[C@@H](O)CC[C@]4(C)C3CC[C@]2(C)[C@H]1O (stereo partly drawn) | 54* | 326 | . | 0 | 48
COc1cc(CC(=O)N2C[C@H]3C[C@@H](C2)c2cccc(=O)n2C3)cc(OC)c1OC | 2 | 484 | . | 0 | .
